Test [1] is described as follows: Antiproliferative activity against human U87 cells after 72 hrs. It counts as functional, cell-based, U-87MG ATCC. The settings on record: U-87 MG. An outline of the steps:
(§1)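 Cells exposed to compound for 72 h; IC50 taken as the concentration giving 50% inhibition of cell proliferation.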

The next test relates to MCF7. Briefly: Antiproliferative activity against human MCF7 cells after 72 hrs. It counts as functional, cell-based. The following applies: MCF7, 72 h. An outline of the steps:
as §1

The subject of a further test is HCT-116. Briefly: Antiproliferative activity against human HCT116 cells after 72 hrs. It counts as functional, cell-based. The following applies: HCT-116, 72 h. An outline of the steps: as §1
Test [2] in a line: Inhibition of sheep brain tubulin assembly by UV-spectrophotometry. On the set-up: species or system Ovis aries. The method in brief: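 Microtubule assembly run at 3 mg/mL tubulin; IC50 defined as the concentration inhibiting the rate of assembly by 50%.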
The test system of a further test is K562. As to the kind of experiment: Antiproliferative activity against human K562 cells after 72 hrs. It counts as functional, cell-based. The settings on record: K562, 72 h. The method in brief:
as §1

The IC50 is the concentration that gives 50% inhibition. Take `CCC1=C[C@@H]2CN(C1)C[C@H](CN1CCC[C@H]1C(=O)OC)Cc1c([nH]c3ccccc13)[C@@](C(=O)OC)(c1cc3c(cc1OC)N(C)[C@H]1[C@@](O)(C(=O)OC)[C@H](OC(C)=O)[C@]4(CC)C=CCN5CC[C@]31[C@@H]54)C2`: the IC50 in test [1] was found to be 25 nM; with MCF7 it was 230 nM; with HCT-116, 700 nM; in test [2] it was 1000 nM; in the test on K562, 120 nM.

In the case of `CCC1=C[C@@H]2CN(C1)C[C@H](CN1CCC[C@H]1C(=O)N[C@H](C(=O)OC)[C@@H](C)CC)Cc1c([nH]c3ccccc13)[C@@](C(=O)OC)(c1cc3c(cc1OC)N(C)[C@H]1[C@@](O)(C(=O)OC)[C@H](OC(C)=O)[C@]4(CC)C=CCN5CC[C@]31[C@@H]54)C2`, the IC50 in test [1] was 400 nM; in the test on MCF7 it was 800 nM; in the test with HCT-116, 1000 nM; in test [2], 2700 nM; with K562 it was 250 nM.

The compound `CC[C@H](C)[C@H](NC(=O)[C@@H]1CCCN1C(=O)[C@H]1NC(=O)[C@H](C(C)C)NC(=O)[C@@H](NC)[C@@H](O)c2cc(Cl)c(O)c(c2)O[C@]1(C)CC)C(=O)NC(CC(=O)O)C(=O)O` (mixture of isomers) returned an IC50 in test [2] of 400 nM.

Regarding `C=C(C)[C@@H]1NC(=O)[C@@H](NC)[C@@H](O)c2cc(Cl)c(O)c(c2)O[C@](C)(CC)[C@@H](C(=O)N2CC=C[C@H]2C(=O)N/C(C(=O)N/C(=C/C(=O)O)C(=O)O)=C(\C)CC)NC1=O` [PHOMOPSIN A], inhibition in test [2] was half-maximal at 560 nM (IC50).

In the case of `CC[C@]1(O)C[C@@H]2CN(CCc3c([nH]c4ccccc34)[C@@](C(=O)OC)(c3cc4c(cc3OC)N(C)[C@H]3[C@@](O)(C(=O)OC)[C@H](OC(C)=O)[C@]5(CC)C=CCN6CC[C@]43[C@@H]65)C2)C1` [VINBLASTINE], the IC50 worked out at 1 nM in test [1], 0.7 nM with MCF7, 2100 nM in test [2] and 2.7 nM with K562.

As for `CCC1=C[C@@H]2CN(C1)Cc1c([nH]c3ccccc13)[C@@](C(=O)OC)(c1cc3c(cc1OC)N(C)[C@H]1[C@@](O)(C(=O)OC)[C@H](OC(C)=O)[C@]4(CC)C=CCN5CC[C@]31[C@@H]54)C2` [VINORELBINE], the IC50 came to 2 nM in test [1], 4 nM with MCF7, 600 nM in test [2] and 3.5 nM with K562.
